According to article PMC9049079 (RSC Advances, 2020):

Tests used:
[1] = molecular target: T1, α-Glucosidase from Saccharomyces cerevisiae (Saccharomyces cerevisiae, UniProt P53341); assay: Fluorescence quenching of α-glucosidase; format: binding; details: for Kq (quenching rate constant): Kq = KSV/τ0, τ0 = 10^−8 s; for Kd: K a (binding constant); for ΔG°: ΔG = ΔH − TΔS
Method in brief: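 Intrinsic fluorescence quenching: enzyme at 6.96 × 10−2 μM, titrated with test compound (0–1.10 μM final), 5 min equilibration, at 298, 304 and 310 K. Excitation 280 nm, emission 290–500 nm, slits 2.5 nm. Buffer (pH 6.8) and compound blanks were subtracted, with inner-filter correction from absorbance. KSV from linear F0/F vs [Q]. Ka and n from double-log plot. ΔH/ΔS from van't Hoff; ΔG = ΔH − TΔS.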

[2] = molecular target: T1, α-Glucosidase from Saccharomyces cerevisiae; assay: α-Glucosidase inhibition assay; format: biochemical
[3] = molecular target: T1, α-Glucosidase from Saccharomyces cerevisiae; assay: Inhibitory kinetic analysis; format: biochemical
Method in brief: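 Enzyme in 100 mM phosphate buffer pH 6.8 at 37 °C with varied pNPG and test compound at 0, 2, 4, 6, 10 μM. Reversibility was tested as rate vs enzyme at 1.35–5.40 × 10−2 μM final. Lineweaver–Burk plots used enzyme at 6.96 × 10−2 μM. Ki came from nonlinear regression to competitive, non-competitive and mixed models. Mean ± SD, n = 3.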

[4] = van't Hoff plot, 298, 304 and 310 K

T1 sequence (P53341 whole entry): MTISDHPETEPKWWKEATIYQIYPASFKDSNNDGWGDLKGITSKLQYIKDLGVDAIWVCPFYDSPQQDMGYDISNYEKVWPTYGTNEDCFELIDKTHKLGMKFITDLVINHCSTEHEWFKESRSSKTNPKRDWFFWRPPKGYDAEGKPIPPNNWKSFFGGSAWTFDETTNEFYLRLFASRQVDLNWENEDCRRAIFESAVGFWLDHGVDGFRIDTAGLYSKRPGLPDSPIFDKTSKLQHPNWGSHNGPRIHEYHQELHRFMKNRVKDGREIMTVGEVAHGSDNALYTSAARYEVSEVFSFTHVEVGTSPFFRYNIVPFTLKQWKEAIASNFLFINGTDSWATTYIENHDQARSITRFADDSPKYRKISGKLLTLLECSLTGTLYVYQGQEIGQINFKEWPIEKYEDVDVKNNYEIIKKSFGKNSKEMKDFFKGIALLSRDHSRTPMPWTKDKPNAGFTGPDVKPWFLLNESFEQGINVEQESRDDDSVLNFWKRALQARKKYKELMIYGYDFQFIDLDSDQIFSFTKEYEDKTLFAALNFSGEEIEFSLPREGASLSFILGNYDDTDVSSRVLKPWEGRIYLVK

- Kq (quenching rate constant) ([1]; 298 K): 5.02e+13 L/mol/s
- Kq (quenching rate constant) ([1]; 304 K): 7.01e+13 L/mol/s
- Kq (quenching rate constant) ([1]; 310 K): 1.604e+14 L/mol/s
- Kd ([1]; T 298 K): 2030 nM
- Kd ([1]; T 304 K): 1380 nM
- Kd ([1]; T 310 K): 739 nM
- K SV (Stern–Volmer quenching constant) ([1]; T 298 K): 5.02 ± 0.039 ×10^5 L mol^−1
- n (number of binding sites per α-glucosidase molecule) ([1]; T 298 K): 1.17 ± 0.057
- ΔG° ([1]; T 298 K): -32.39 ± 9.64 kJ/mol
- K SV (Stern–Volmer quenching constant) ([1]; T 304 K): 7.01 ± 0.032 ×10^5 L mol^−1
- n (number of binding sites per α-glucosidase molecule) ([1]; T 304 K): 1.16 ± 0.045
- ΔG° ([1]; T 304 K): -34.34 ± 9.64 kJ/mol
- K SV (Stern–Volmer quenching constant) ([1]; T 310 K): 16.04 ± 0.049 ×10^5 L mol^−1
- n (number of binding sites per α-glucosidase molecule) ([1]; T 310 K): 1.32 ± 0.017
- ΔG° ([1]; T 310 K): -36.30 ± 9.64 kJ/mol
- ΔH° [1, 4]: 64.55 ± 9.67 kJ/mol
- ΔS° [1, 4]: 325.31 ± 31.80 J mol^−1 K^−1
- IC50 [2]: 4.39 ± 0.74 µM
- Ki [3]: 5.38 ± 0.24 µM
- type of inhibition (mechanism) ([3]; Lineweaver–Burk plots, piceatannol 0-10 μM): non-competitive
- reversibility of inhibition ([3]; plots of υ versus [α-glucosidase], piceatannol 0-10 μM): reversible
SMILES: Oc1cc(O)cc(/C=C/c2ccc(O)c(O)c2)c1 [piceatannol, Piceatannol]
